The list is not random: actives were taken first. Their share in the collection is about 1%.
Rad51 HR inh – Rad51 (human) homologous recombination inhibition; Q06609; hRad51 DNA strand exchange, fluorescence dequenching; inhibition, % at 10 µM; actives 0.085% (n = 200,000); AID 1385;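 active means inhibition above 40% at the single screening dose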;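 further: 0% = DMSO control wells and 100% = blanks with heterologous ssDNA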
Target sequence (Q06609 whole entry, looked up): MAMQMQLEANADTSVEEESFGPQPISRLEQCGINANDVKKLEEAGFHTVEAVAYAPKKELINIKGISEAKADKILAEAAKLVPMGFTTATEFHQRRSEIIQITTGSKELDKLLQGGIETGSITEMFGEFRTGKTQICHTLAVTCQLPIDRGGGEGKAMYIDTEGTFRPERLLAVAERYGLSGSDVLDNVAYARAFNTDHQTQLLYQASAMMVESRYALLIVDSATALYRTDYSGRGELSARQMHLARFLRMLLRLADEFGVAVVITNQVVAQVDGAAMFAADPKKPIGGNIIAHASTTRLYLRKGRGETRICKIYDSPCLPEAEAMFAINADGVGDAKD
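Read-out basis: percent inhibition relative to plate controls and blanks / Assay system: human Rad51 nucleoprotein filaments preassembled on unlabelled ssDNA / Timing: filaments 15 min 37 °C, then compound 30 min / Control set: per-plate controls and blanks / Technique: fluorescence dequenching at 485/520 nm / Compound: 10 µM final, single point / Also added: Fluorescein- and BHQ1-tagged 47-mer duplex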
PERK inhibitor – human PERK inhibition, primary cell-based screen | Q9NZJ5 | CHO PERK-DD fusion, SEAP luminescence translation reporter | inhibition, % at 5.6 µM | actives 0.17% (n = 220,000) | AID 1416;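 active means inhibition above the mean inhibition of all tested compounds plus 3 SD, set separately per screening campaign, cut at about 2.9% in these data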;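 further: PERK kinase domain activated by AP20187 dimerizer at 100 nM; 0% = DMSO with dimerizer and 100% = rapamycin at 8.4 µM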
HMGR II inh – blocks class II HMG-CoA reductase of Enterococcus faecalis | purified E. faecalis HMGR, NADPH absorbance 340 nm kinetic | AID 1066 | inhibition, % at 10 µM | actives 0.41% (n = 190,000);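 active means inhibition above a set limit, the median over all tested compounds plus 3 SD, cut at about 9.5% in these data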;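 further: enzyme runs in reverse so mevalonate oxidation gives rising NADPH absorbance; 0% = complete reaction with DMSO and 100% = background rate lacking mevalonate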
TNF death inh – TNF-alpha cell death inhibition in Jurkat FADD-/- cells; Jurkat FADD-/- TNF necroptosis rescue, ATP luminescence, 24 h; 0 = TNF only, 100 = no-TNF cells; activation (protection from cell death), % at 10 µM; actives 0.068% (n = 220,000); AID 463075;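 active means activation, meaning protection from cell death, of at least 50% relative to plate controls; inactive means activation below 50%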;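 further: necroptosis triggered by 40 ng/mL TNF-alpha added together with compound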
L929 necroptosis – L929 zVAD cell death inhibition | L929 zVAD necroptosis rescue, ATP luminescence, 24 h; with zVAD 60 µM | viability rescue, % at 10 µM | actives 0.38% (n = 220,000);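 active means activation, scaled between plate controls, above about 75%, limit read from the data; inactive means activation under that limit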;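 further: 0% = zVAD with DMSO and 100% = DMSO alone without zVAD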
Active calls of the source: *; / = no result shown.

SMILES	Rad51 HR inh	PERK inhibitor	HMGR II inh	TNF death inh	L929 necroptosis
COc1ccc2[nH]c3c(C)c4ccncc4c(C)c3c2c1	47*	-1	/	-31	55
Cc1cc(NC(=O)C2CCCN2C(=O)Nc2c(C)cccc2C)ccc1-n1cnnn1 (centres undefined)	-13	0	12*	0	0
Clc1ccc(-c2csc(Nc3ccccc3)[n+]2Cc2ccco2)c(Cl)c1	-3	1	2	-3	5
Fc1ccccc1Nc1nc(Cl)nc(Cl)n1	10	2	11*	0	0
O=Cc1cc(N=Nc2ccccc2Cl)ccc1O	-33	-1	-4	-2	65
Cn1c(SCC(=O)O)nnc1-c1ccc(NC(=O)c2ccc(Cl)c(Cl)c2)cc1	8	2	/	4	0
Cc1ccc(C2c3c(oc4ccccc4c3=O)C(=O)N2c2nncs2)cc1 (centres undefined)	-5	-1	/	2	1
CCn1cnc2c(oc3ccccc32)c1=O	-7	0	11*	-1	1
CCCc1ccc(OCc2ccccc2)c2c(=O)cc(C(=O)OCC)oc12	0	3.1*	/	2	1
O=C(Cn1cnc([N+](=O)[O-])n1)N/N=C/c1ccccc1O	-5	3.4*	-4	-12	0
O=S(=O)(c1ccc(Br)cc1)c1cnc2ccccc2n1	8	0	-7	5	47
O=C(c1ccccc1)N1CCSC1=S	-1	3.0*	0	-1	0
COc1ccc([N+](=O)[O-])c(OC)c1C(=O)NC(=O)Nc1c(F)cc(F)cc1F	0	-1	/	-1	-1
Cc1c2cnn(-c3ccccc3)c(=O)c2c(C)n1CCCC(=O)NCCN1CCN(C)CC1	21	3.7*	/	2	1
CCC(C(=O)OCn1nnc2ccccc2c1=O)c1ccccc1 (centres undefined)	0	2	-3	0	2
COc1cc(OC)nc(/N=C/NO)n1	4	1	/	0	2
CC(C)Cn1c(-c2ccncc2)n[nH]c1=S	22	0	3	-1	1
Cc1cc(C)n2nnnc2n1	4	0	/	0	0
COC(=O)CCC(=O)OC1(C)C(=O)C2=CN(C3CC3)C(c3ccc(OC)cc3)=CC2=C(Br)C1=O (centres undefined)	52*	/	/	/	/
O=C1Nc2ccccc2S/C1=C/c1cccs1	0	-1	/	1	73
Cn1c(C(=O)NCCCN2CCOCC2)cc2c(=O)n(C)c3ccccc3c21	1	1	-1	1	55
O=C(O)COC(=O)C1C(c2ccccc2)C(C(=O)O)C1c1ccccc1 (centres undefined)	-8	0	0	0	5
COC(CNC(=O)CNC(=S)N(Cc1ccccc1)Cc1cccnc1)OC	-7	0	9.6*	1	0
NC1=NC(=O)S/C1=C\c1ccc(F)cc1	2	1	24*	2	0
CCOc1ccc2nc(NCCNC(=S)NCCCN(C)C)c(C#N)cc2c1	-2	3.0*	-5	2	6
SMILES	Rad51 HR inh	PERK inhibitor	HMGR II inh	TNF death inh	L929 necroptosis
O=C(Nc1nccs1)c1cccc(NC(=O)C2CC2)c1	1	-2	-2	12	6
Cc1ccc(-n2c(CNC(=O)c3cccs3)nnc2SCC(=O)NO)cc1	10	1	-9	-3	1
COCCOC(=O)C(CC(=O)O)NCc1ccco1 (centres undefined)	20	4.0*	/	1	0
CCN1C(=O)CC(N2CCOCC2)C1=O (centres undefined)	-2	3.0*	-7	2	2
N#Cc1cccc(S(=O)(=O)NCC(=O)OCC(=O)c2ccc[nH]2)c1	7	0	-1	1	2
Nc1cccc(Oc2ccc([N+](=O)[O-])cc2)c1	4	2	10*	0	3
CCOC(=O)c1sc(NC(=O)CSc2nnc(C)s2)c(C(=O)OCC)c1C	20	-1	-6	1	0
Cc1ccc(S(=O)(=O)/N=C2/C=C(Sc3ncn[nH]3)C(=O)c3ccccc32)c(C)c1	6	1	13*	-9	3
COCCn1c(N)c(Sc2ccccc2[N+](=O)[O-])c(=O)[nH]c1=O	17	1	/	1	0
[O-][n+]1cccc2c(Br)cc(Br)c(O)c21	3	0	9.9*	-1	1
Cc1ccc(Cn2cnc3sc4c(c3c2=O)CCC4)c(C)c1	5	-1	-7	92*	0
O=C(COC(=O)/C=C/c1ccco1)NCc1ccc2c(c1)OCO2	1	0	-4	2	3
O=C(O)c1ccc(Sc2nnc3ccccn23)c([N+](=O)[O-])c1	-5	2	/	6	1
COc1cccc(NC(=O)C2(S(=O)(=O)c3ccc(Cl)cc3)CC2)c1	13	1	/	1	0
Cc1cccc(C(=O)NNC2=CC(=O)CC(C)(C)C2)c1O	/	0	/	-1	0
COc1ccc(C)cc1-n1nnnc1SCC(=O)c1ccc2c(c1)OCCO2	-9	-1	-3	-3	0
CCc1ccc(NC(=S)N2CCCC(C(F)(F)F)C2)cc1 (centres undefined)	4	1	-1	0	0
Cc1ccc(C(=O)NCCc2ccncc2)cc1	4	1	12*	-1	0
CCOC(=O)C1CCCN(c2cc(=O)n(-c3ccccc3Cl)c(=O)[nH]2)C1 (centres undefined)	-2	3.3*	0	2	0
O=C(Nc1cccc(-c2csc(Nc3cccc(C(F)(F)F)c3)n2)c1)c1ccccc1	-7	/	/	5	7
COc1ccc(C2C(C(C)=O)=C(Nc3ccccc3)CC(C)(O)C2C(C)=O)cc1OC (centres undefined)	6	0	14*	-1	-1
CC(=NCCc1c(C)[nH]c2ccc(OC(F)(F)F)cc12)C1=C(O)CC(c2ccccc2)CC1=O (centres undefined)	5	0	12*	-7	2
CC(C)NC(=O)NC(=O)CSc1nnc(COc2ccccc2Cl)o1	3	0	2	-3	1
COc1ccc(Nc2nnc(-c3ccc(N4CCOCC4)c([N+](=O)[O-])c3)c3ccccc23)cc1	3	-1	-1	-16	82*
Cc1ccc(CC(=O)N2CCN(C(=O)c3ccco3)CC2)cc1	-9	0	-8	-1	2
CC1CCN(c2nc3c(cc2C#N)COC(C)(C)C3)CC1	-4	0	9.7*	0	2
CCOC(=O)N1CCN(c2cc(NCCO)c([N+](=O)[O-])c3nonc23)CC1	15	0	13*	1	1
O=C(NNC(=O)C1CCCN(S(=O)(=O)c2ccc3ccccc3c2)C1)C1CC1 (centres undefined)	10	4.3*	0	-2	1
CSc1nc(O)c(/C=C2\C=Nc3ccccc32)[nH]1	-4	0	-2	2	6
COC(=O)Cc1cc(=O)n2[nH]cnc2n1	-7	0	30*	0	0

Source: PubChem (several laboratories)
